Source: ChEMBL document CHEMBL4265982, “Hybrid compounds from chalcone and 1,2-benzothiazine pharmacophores as selective inhibitors of alkaline phosphatase isozymes” (Eur J Med Chem, 2018)
Activity calls are given as the source filed them. The calls are words filed in the database; no cut-off is given here.

Assays:
Homo sapiens = organism: Homo sapiens; assay: Selectivity index, ratio of IC50 for human TNAP expressed in African green monkey COS7 cell membranes to IC50 for human IAP expressed in African green monkey COS7 cell membranes
Procedure, shortened: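 Ratio of IC50 at h-TNAP to IC50 at h-IAP. Each IC50 is from the CDP-Star luminescence assay on lysates of transfected COS-7 cells, pH 9.8 DEA buffer. Index > 1 means selectivity for h-IAP; < 1 means selectivity for h-TNAP.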

[1] = target: T1, Alkaline phosphatase, tissue-nonspecific isozyme (Homo sapiens) (UniProt P05186); assay: Non-competitive inhibition of human TNAP expressed in African green monkey COS7 cell membranes up to 0.3 uM using CDP-star as substrate pretreated for 5 to 10 mins followed by substrate addition and measured after 15 to 20 mins by double reciprocal plot analysis
T1 sequence (whole entry): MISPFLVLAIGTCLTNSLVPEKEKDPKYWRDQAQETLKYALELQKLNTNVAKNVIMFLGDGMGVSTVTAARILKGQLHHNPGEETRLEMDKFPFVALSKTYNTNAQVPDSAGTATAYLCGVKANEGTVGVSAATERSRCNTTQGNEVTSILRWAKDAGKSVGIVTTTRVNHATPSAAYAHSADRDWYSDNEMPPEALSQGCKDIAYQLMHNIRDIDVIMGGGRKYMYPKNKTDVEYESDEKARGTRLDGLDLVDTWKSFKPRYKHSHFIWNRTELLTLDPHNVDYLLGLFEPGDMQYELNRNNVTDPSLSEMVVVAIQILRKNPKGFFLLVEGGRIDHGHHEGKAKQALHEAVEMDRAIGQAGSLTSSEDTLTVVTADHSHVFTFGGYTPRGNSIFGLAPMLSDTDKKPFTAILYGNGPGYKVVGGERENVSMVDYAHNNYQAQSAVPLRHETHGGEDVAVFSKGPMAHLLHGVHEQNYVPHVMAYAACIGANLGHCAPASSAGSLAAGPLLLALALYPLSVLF
Procedure, shortened: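 Kinetics: double reciprocal plots of initial velocity versus CDP-Star concentration at several inhibitor concentrations. Enzyme is lysate of COS-7 cells transfected with h-TNAP plasmid (lipofectamine, 5 h, 37 °C, harvested 40–72 h). Buffer 3 M DEA pH 9.8, 2.5 mM MgCl2, 0.05 mM ZnCl2. Preincubation 5–10 min at 37 °C, luminescence read 15–20 min after substrate.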

[2] = target: T2, Intestinal-type alkaline phosphatase (Homo sapiens, UniProt P09923); assay: Inhibition of human IAP expressed in African green monkey COS7 cell membranes using CDP-star as substrate pretreated for 5 to 10 mins followed by substrate addition and measured after 15 to 20 mins by […]
Procedure, shortened: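 Enzyme from transfected COS-7 lysates (h-TNAP 46 ng/well, h-IAP 57 ng/well), stored with 7.5% glycerol at -80 °C. Inhibitor tested up to 200 μM, final DMSO 1%, in 3 M DEA pH 9.8 with 2.5 mM MgCl2 and 0.05 mM ZnCl2. Preincubation 37 °C for 5–10 min, then CDP-Star added. Luminescence read after 15–20 min. IC50 from curve fitting, mean ± SEM, n = 3.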
Target sequence in this assay (P09923 whole entry): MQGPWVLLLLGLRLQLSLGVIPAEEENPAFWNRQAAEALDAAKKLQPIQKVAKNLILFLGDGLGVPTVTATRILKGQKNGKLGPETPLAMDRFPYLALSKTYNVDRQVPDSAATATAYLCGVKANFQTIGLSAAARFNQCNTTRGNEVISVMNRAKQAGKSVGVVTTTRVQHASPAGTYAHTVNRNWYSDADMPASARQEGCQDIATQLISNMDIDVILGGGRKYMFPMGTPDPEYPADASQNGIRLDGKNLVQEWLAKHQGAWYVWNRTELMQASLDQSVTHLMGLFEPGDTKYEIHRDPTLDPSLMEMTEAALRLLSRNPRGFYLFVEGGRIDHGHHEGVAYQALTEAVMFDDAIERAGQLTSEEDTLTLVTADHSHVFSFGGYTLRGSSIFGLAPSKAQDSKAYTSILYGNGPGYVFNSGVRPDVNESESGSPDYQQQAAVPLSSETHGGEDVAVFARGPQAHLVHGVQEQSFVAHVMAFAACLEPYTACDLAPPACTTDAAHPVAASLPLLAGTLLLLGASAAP

HeLa = assay: Cytotoxicity against human HeLa cells assessed as cell growth inhibition at 100 uM after 24 hrs by MTT assay; assay type: functional; conditions: read-out: GI
Procedure, shortened: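 HeLa cells seeded overnight at 2.5 × 10⁴ cells/mL, then exposed to compound (final 100 μM) for 24 h at 37 °C. MTT (5 μg/well) added for 4 h, then solubilised with 50% isopropanol/10% SDS. OD read at 570 nm minus 690 nm background. Percent inhibition relative to untreated control; triplicate, mean of three independent experiments ± SEM.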

[3] = target: T3, Alkaline phosphatase, tissue-nonspecific isozyme (Homo sapiens, UniProt P05186); assay: Inhibition of human TNAP expressed in African green monkey COS7 cell membranes using CDP-star as substrate pretreated for 5 to 10 mins followed by substrate addition and measured after 15 to 20 mins by […]
T3 sequence (P05186 whole entry): T1 sequence (whole entry)

[4] = target: T1, Alkaline phosphatase, tissue-nonspecific isozyme (Homo sapiens); assay: Potency index, ratio of levamisole IC50 to test compound IC50 for human TNAP
[5] = target: T2, Intestinal-type alkaline phosphatase; assay: Competitive inhibition of human IAP expressed in African green monkey COS7 cell membranes up to 1.5 uM using CDP-star as substrate pretreated for 5 to 10 mins followed by substrate addition and measured after 15 to 20 mins by double reciprocal plot analysis
Target sequence in this assay (P09923 whole entry, looked up): as the sequence (P09923 whole entry) above

Row | SMILES | Ratio IC50 (Homo sapiens) | inhibition [1] | IC50 [2] [µM] | IC50 [3] [µM] | Ratio IC50 [4] | inhibition [5] | inhibition of growth at 100 µM (HeLa) [%]
1 | O=C1/C(=C/c2ccc(Cl)cc2)NS(=O)(=O)c2ccccc21 | 0.1 | Active | 4.35 | 0.25 | 80 |  | 55
2 | O=C1/C(=C/c2ccc(Cl)cc2Cl)NS(=O)(=O)c2ccccc21 | > 53 |  | 4.96 | > 200 |  |  | 59
3 | c1ccc([C@H]2CN3CCSC3=N2)cc1 [LEVAMISOLE] |  |  | > 200 |  |  |  | 
4 | O=C1/C(=C/c2c(F)cccc2F)NS(=O)(=O)c2ccccc21 | 0.1 |  | 10.6 | 1.53 |  |  | 17
5 | O=C1/C(=C/c2cccc(Cl)c2)NS(=O)(=O)c2ccccc21 | > 50 |  | 3.77 | > 200 |  |  | 64
6 | O=C1/C(=C/c2ccccc2Br)NS(=O)(=O)c2ccccc21 | > 1 |  | 7.43 | > 200 |  |  | 53
7 | O=C1/C(=C/c2cccc(F)c2)NS(=O)(=O)c2ccccc21 | 0.3 |  | 9.93 | 3.19 |  |  | 53
8 | N[C@@H](Cc1ccccc1)C(=O)O [PHENYLALANINE] | > 2 |  |  | > 200 |  |  | 

Further compounds by falling IC50 [2], results first:

Row | Ratio IC50 (Homo sapiens) | inhibition [1] | IC50 [2] [µM] | IC50 [3] [µM] | Ratio IC50 [4] | inhibition [5] | SMILES | inhibition of growth at 100 µM (HeLa) [%]
9 | 0.6 |  | 3.75 | 2.36 |  |  | Cc1ccccc1/C=C1\NS(=O)(=O)c2ccccc2C1=O | 7
10 | 0.4 |  | 3.69 | 1.43 |  |  | O=C1/C(=C/c2ccc(Br)cc2)NS(=O)(=O)c2ccccc21 | 59
11 | 0.4 |  | 3.06 | 1.35 |  |  | O=C1/C(=C/c2ccc(F)cc2)NS(=O)(=O)c2ccccc21 | 41
12 | > 26 |  | 2.55 | > 200 |  |  | O=C1/C(=C/c2cccc(Br)c2)NS(=O)(=O)c2ccccc21 | 65
13 | 0.4 |  | 1.78 | 0.66 |  |  | O=C1/C(=C/c2ccccc2)NS(=O)(=O)c2ccccc21 | 19
14 | 2.6 |  | 1.53 | 4.04 |  |  | COc1ccc(/C=C2\NS(=O)(=O)c3ccccc3C2=O)cc1 | 11
15 | 2.1 |  | 1.24 | 2.59 |  |  | COc1ccccc1/C=C1\NS(=O)(=O)c2ccccc2C1=O | 17
16 | 3 |  | 1.21 | 3.57 |  |  | O=C1/C(=C/c2cccc(O)c2)NS(=O)(=O)c2ccccc21 | 15
17 | > 190 |  | 1.04 | > 200 |  | Active | COc1cccc(/C=C2\NS(=O)(=O)c3ccccc3C2=O)c1 | 39
